OX1R antag-1 – antagonists of human orexin 1 receptor (OX1R) | Orexin/Hypocretin receptor type 1 (Homo sapiens), O43613 | OX1R-expressing cells, FRET antagonist read-out | inhibition, % at 6.6 µM | 330,000 tested, 1.8% active; in the data active = inhibition mostly above about 38%, no sharp cut-off; inactive = mostly below about 40%;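 also: 0% = agonist challenge alone and 100% = reference antagonist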
Target sequence (O43613 whole entry, looked up): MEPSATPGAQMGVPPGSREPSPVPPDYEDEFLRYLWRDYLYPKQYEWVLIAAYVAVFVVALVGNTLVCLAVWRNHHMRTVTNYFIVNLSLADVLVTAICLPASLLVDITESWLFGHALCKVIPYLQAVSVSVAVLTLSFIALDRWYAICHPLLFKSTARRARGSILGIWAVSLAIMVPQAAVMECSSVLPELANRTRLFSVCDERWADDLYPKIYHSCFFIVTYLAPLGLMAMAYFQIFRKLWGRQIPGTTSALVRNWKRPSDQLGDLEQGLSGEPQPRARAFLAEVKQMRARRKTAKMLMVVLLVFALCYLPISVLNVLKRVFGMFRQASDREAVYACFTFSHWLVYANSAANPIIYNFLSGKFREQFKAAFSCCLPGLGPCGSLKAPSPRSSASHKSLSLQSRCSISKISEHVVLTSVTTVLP
CHO parental Ca – ATP-evoked calcium signal inhibitors, parental CHO, primary screen, counter-screen for OX1R antagonist project, cell-based, fluorescence, Fluo-8 calcium dye; parental CHO-K1, ATP-induced calcium, Fluo-8 fluorescence; inhibition, % at 5.6 µM; 330,000 tested, 0.63% active;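 active = inhibition above that plate's mean sample inhibition plus 3 SD, cut at about 26% in these data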;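 also: 0% = ATP-challenged DMSO wells and 100% = DMSO wells without ATP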
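Assay system: parental CHO cells; Read-out basis: percent inhibition of ATP-evoked calcium rise, normalized to controls; Benchmarks: ATP and no-ATP DMSO wells; Compound dosing: single nominal dose of 5.6 µM per compound; Signal: Fluo-8 calcium dye fluorescence; Also added: ATP as calcium-mobilizing challenge; Repeats: singlicate.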
OX1R antag-2 – OX1R (HCRTR1) antagonists, primary screen, fluorescence, CHO/OX1R cells, Fluo-8 calcium, orexin A | inhibition, % at 5 µM | Fluo-8 calcium fluorescence | 330,000 tested, 0.43% active | Orexin/Hypocretin receptor type 1 (Homo sapiens), O43613;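 active = inhibition above its plate's threshold, mean inhibition of all tested compounds on the plate plus 3 SD, cut at about 37% in these data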;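 also: 0% = orexin A challenge wells and 100% = SB-334867-A antagonist wells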
GPR7 antagonist – GPR7 receptor antagonists, primary screen, cell-based, fluorescence, single concentration; Neuropeptides B/W receptor type 1 (Homo sapiens), P48145; GPR7-expressing cells, fluorescence antagonist assay; inhibition, % at 4.4 µM; 290,000 tested, 1.1% active; in the data active = inhibition above about 16%, passing the limit was not always enough;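 also: cells stimulated with the agonist NPW; 0% = agonist with vehicle and 100% = vehicle without agonist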
MPTP inh – mitochondrial permeability transition pore inhibitors, primary screen, biochemical, isolated mouse mitochondria, absorbance; Ca2+ swelling absorbance, 30 min; inhibition, % at 10 µM; 360,000 tested, 1.4% active;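 active = inhibition of 50% or more, scaled per plate between neutral and stimulator controls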;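 also: 0% = DMSO wells given calcium and 100% = 1 mM EGTA wells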
OX1R HTRF conf – OX1R (HCRTR1) antagonists, confirmation, cell-based, HTRF; shares compounds with OX1R antag-1; OX1R-expressing cells, HTRF antagonist assay; inhibition, % at 6.6 µM; 1,800 tested, 49% active; AID 492964, 2010; in the data active = inhibition above about 55%;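 also: CHO cells expressing OX1R stimulated with orexin A at about EC80; 0% = agonist challenge alone and 100% = reference antagonist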
CHO-K1 HTRF – signal inhibition in parental CHO-K1 cells, counter-screen for OX1R antagonist project, cell-based, HTRF | shares compounds with OX1R antag-1 | HTRF counterscreen | inhibition, % at 6.6 µM | 1,800 tested, 48% active; in the data active = inhibition above about 17%;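 also: 0% = agonist challenge with vehicle and 100% = vehicle alone without agonist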
The depositor's hits bear a star; · = no result given. This is a sample that favours compounds with a hit; in the whole collection about 3.8% have one here.

SMILES	OX1R antag-1	CHO parental Ca	OX1R antag-2	GPR7 antagonist	MPTP inh	OX1R HTRF conf	CHO-K1 HTRF
CCN(C(=O)COC(=O)c1cc(S(=O)(=O)Nc2c(C)n(C)n(-c3ccccc3)c2=O)ccc1Cl)C1CCCCC1	80.4*	-22.5	-12.6	2.7	-1.4	85.6*	0.7
O=C1c2cccc3cc([N+](=O)[O-])cc(c23)C(=O)N1c1nncs1	77.7*	-8.3	-17.8	·	0.9	61.0*	86.1*
CCCn1c(SCC(=O)Nc2nnc(-c3ccccc3)s2)nnc1-c1ccccn1	78.2*	-36.9	10.3	-2.7	0.2	65.3*	10.8
Cc1ccc(S(=O)(=O)Nc2cc(C)cn(Cc3ccc(F)cc3)c2=O)cc1	2.3	-11.8	-25.6	1.9	1.5	·	·
COc1ccc2nc3oc(C(=O)N4CCC(C(N)=O)CC4)cc3cc2c1	154.2*	-6.0	-4.7	6.3	-0.9	27.7	37.5*
C=CCn1c(=N)c(C(=O)NCCCOC)cc2c(=O)n3ccccc3nc21	136.8*	-15.7	15.2	-10.7	0.4	56.0*	83.4*
O=C(/C=C/c1ccccc1Cl)c1ccccc(=O)c1O	7.7	-9.5	-25.8	-4.3	2.7	·	·
O=C(CSc1ncnc2sccc12)NCc1ccc2c(c1)OCO2	5.3	-8.8	-25.7	·	1.3	·	·
Cc1c(Cl)cccc1NC(=O)c1cc(-c2ccccc2O)n[nH]1	80.7*	4.1	6.7	-3.2	26.8	24.0	15.3
O=S(=O)(Cc1ccc(Cl)cc1)N1CCN(c2ncccn2)CC1	5.6	0.8	-6.2	7.1	-0.6	·	·
COc1ccc(CCNC(=O)CCC(=O)N2CCOc3ccc(Cl)cc32)cc1OC	18.7	-8.4	-24.5	3.4	-1.4	·	·
O=C(NCCc1ccco1)c1cc(COc2cccc(C(F)(F)F)c2)on1	2.0	-13.5	-28.3	-17.3	0.5	·	·
O=C(Nc1ccc2oc(-c3ccccc3)nc2c1)c1cccs1	81.7*	-13.5	17.0	-15.6	-1.1	48.0	7.0
CC1CC(=O)NN=C1c1ccc(N)c([N+](=O)[O-])c1 (configuration not stated)	83.2*	-11.1	2.2	-8.2	1.1	34.4	28.9*
COc1cc2c(cc1OC)CN(C(=O)CN1C(=O)c3ccc([N+](=O)[O-])cc3C1=O)CC2	98.4*	-28.8	-33.6	·	0.4	45.1	37.4*
COn1c(=O)c(-c2ccc(C)cc2)[n+]([O-])c2ccccc21	33.1	-15.8	-16.4	5.1	-0.5	·	·
Cc1nn(CC(=O)NC2CC2)c(C)c1S(=O)(=O)N(C)C	·	·	·	·	0.0	·	·
Cc1cc(C)n(C(=O)c2cc([N+](=O)[O-])cc([N+](=O)[O-])c2)n1	103.5*	6.4	0.6	-4.7	0.0	70.6*	61.9*
O=C(CCC(C(=O)c1ccccc1)c1ccccc1)c1ccccc1 (configuration not stated)	·	·	·	·	-1.3	·	·
COc1ccc(CCNC(=O)Cn2c(=O)n(-c3ccc(C)c(F)c3)c(=O)c3sccc32)cc1OC	8.8	-13.1	-19.1	-3.5	2.1	·	·
O=C1SCCC1NS(=O)(=O)c1ccc([N+](=O)[O-])cc1 (configuration not stated)	95.8*	-11.0	-6.8	-2.4	-1.6	27.6	24.4*
CCC(=O)Nc1ccc(C(=O)NNC(=O)c2ccc([N+](=O)[O-])cc2)cc1	158.3*	0.7	-9.4	0.3	0.3	39.5	33.8*
COc1ccc(NC(=O)c2ccc(NC(=O)c3ccncc3)cc2)cc1	-5.4	-0.7	6.3	-0.7	2.6	·	·
COc1ccc(C(=O)NCCNc2nc3c(C)cccc3cc2C#N)cc1OC	90.0*	-5.8	17.8	-8.9	0.1	87.4*	8.1
Cc1cc[n+](-c2nc3ccccc3nc2C(=C=[N-])C#N)cc1	121.0*	-5.9	0.1	-5.8	-0.9	39.9	63.0*
SMILES	OX1R antag-1	CHO parental Ca	OX1R antag-2	GPR7 antagonist	MPTP inh	OX1R HTRF conf	CHO-K1 HTRF
O=C1NC(=Nc2cccc([N+](=O)[O-])c2)SC1(CO)CO	11.5	0.2	-3.6	-2.9	-0.1	·	·
O=c1[nH]cnc2nc(-c3ccccc3)c(-c3ccccc3)nc12	128.9*	-16.1	-4.9	7.5	0.3	34.4	23.1*
O=C(NN1C(=O)c2ccc(-c3ccc4c(c3)C(=O)N(NC(=O)c3cccnc3)C4=O)cc2C1=O)c1cccnc1	91.6*	-8.8	-8.8	-6.4	1.4	39.1	33.4*
O=C(Nc1ccc2nccnc2c1)c1cnccn1	132.3*	-10.5	-2.9	5.2	-1.9	42.1	70.1*
CCOC(=O)c1c(NC(=O)Cn2cc([N+](=O)[O-])cn2)sc2c1CCC2	7.0	-18.8	-1.9	-7.7	2.2	·	·
COc1ccccc1NC(=O)CSCc1nc2ccccc2[nH]1	18.0	-9.3	-15.1	-7.0	0.1	·	·
CCSc1ncc(Cl)c(C(=O)Nc2ccccc2Cl)n1	5.5	-38.0	-37.4	-4.6	0.5	·	·
C/C(=N\NC(=O)c1ccc(O)cc1)c1ccc(NC(=O)Cc2ccccc2)cc1	·	·	·	7.0	-1.1	·	·
O=C(NCCO)c1ccc2nc(-c3ccco3)c(-c3ccco3)nc2c1	108.5*	-2.7	-7.4	-8.5	1.5	37.7	58.2*
CCOC(=O)c1ccc(S(=O)(=O)N2CCN(C3CCCC3)CC2)cc1	39.4	-22.0	-12.9	-10.3	-0.9	·	·
N#CCCN(C(=O)COc1ccc(C#N)cc1)c1ccc(F)cc1	-0.9	-3.8	-16.5	-2.6	0.1	·	·
O=C(c1ccco1)N(CCC(c1ccccc1)c1ccco1)Cc1ccc(F)cc1 (configuration not stated)	0.5	6.1	4.0	17.4	1.9	·	·
C=Cc1ccc(N=Cc2c(O)ccc3ccccc23)cc1	4.2	-16.4	-36.6	4.6	0.7	·	·
Nc1ccc(Nc2ccc([N+](=O)[O-])cc2[N+](=O)[O-])cc1	36.2	0.4	-15.0	-1.6	1.3	·	·
CCOC(=O)C1CCN(CCC(=O)Nc2ccc(Cl)cc2)CC1	18.0	-13.4	-13.5	-6.4	1.4	·	·
CSc1nc(C)c2c(n1)N(c1ccc(F)cc1)CC2	8.1	2.3	-5.6	3.5	-3.2	·	·
O=C(CN1CCN(CC(=O)Nc2cccc(F)c2)CC1)Nc1ccc(-c2ccccc2)cc1	3.2	-14.2	-6.3	11.7	6.7	·	·
CCN(CC)c1ccc(NC(=O)c2cc3ccccc3o2)c(C)c1	79.7*	-1.1	2.4	-13.6	-0.1	58.5*	9.4
O=C(NCc1cccnc1)c1ccc(Cl)cc1[N+](=O)[O-]	77.1*	-21.5	-15.6	-5.5	-0.5	40.8	32.8*
